Results as given in paper PMC5819594 (Nano letters, 2017).
“Also recorded” adds a separate entry of the source. No end group written: not given here.

Experiments:
[1] = target: T1, p32 (Homo sapiens, UniProt Q07021); experiment: fluorescence anisotropy; assay type: binding
T1 sequence (Q07021 74-282): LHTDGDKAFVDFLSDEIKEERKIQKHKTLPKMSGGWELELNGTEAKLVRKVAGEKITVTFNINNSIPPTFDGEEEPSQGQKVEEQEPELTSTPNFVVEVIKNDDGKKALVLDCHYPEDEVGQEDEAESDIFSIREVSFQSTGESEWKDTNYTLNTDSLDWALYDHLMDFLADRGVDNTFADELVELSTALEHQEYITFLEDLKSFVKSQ

[2] = system: tumors; settings: cited from earlier work
[3] = system: tumor blood vessels (CD31); experiment: CD31 blood vessel count in treated tumors; assay type: in vivo; settings: n = 3 mice per group; for average blood vessel count: CD31, 10 random fields at 20×
Outline: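 Residual MCF10CA1a orthotopic tumors came from nude mice given peptide-coated NWs i.v. every other day for 3 weeks (7.5mg iron/kg), with a PBS control. Sections were stained with anti-CD31 and imaged by confocal microscopy. Vessels per field were counted, and groups were compared by one-way ANOVA with Tukey's post hoc test.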

[4] = system: MCF10CA1a tumors; settings: cited from earlier work
[5] = system: glioblastomas; settings: mice, cited from earlier work
[6] = system: tumor vessels of treated MCF10CA1a tumors; experiment: NW homing to residual treated tumors; assay type: in vivo, mice; settings: for NW-positive tumor vessels: treated tumors after three weeks, five hours after last injection, n = 3/group
Outline: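 MCF10CA1a tumor mice were treated for three weeks with FAM-labeled peptide-NWs. Five hours after the last injection, mice were perfused through the heart with PBS and tissues collected. Tumor sections were stained with anti-CD31 and DAPI and examined by confocal microscopy. Percentage of NW-positive vessels was scored in 10 random areas per section, n = 3/group, mean ±SD.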

[7] = system: MCF10CA1a orthotopic tumor xenografts; experiment: anti-tumor efficacy, MCF10CA1a breast cancer model; assay type: in vivo, human tumor cells in BALB/c nude mice; settings: for reduction of tumor volume versus PBS: i.v. every other day for 3 weeks, 7.5 mg of iron/kg, at three weeks
[8] = system: MCF10CA1a tumors; experiment: tumor homing of homing peptide-D[KLAKLAK]2-NWs, MCF10CA1a; assay type: in vivo, human tumor cells in BALB/c nude mice; settings: for tumor homing and penetration of chimeric peptide-NWs: confocal microscopy
[9] = system: tumor macrophages; settings: LyP-1 alone, without drug, tumor macrophages in particular; cited from earlier work
[10] = system: tumor-associated macrophages/myeloid cells; settings: ref Laakkonen et al., 2004; Fogal et al., 2008; cited from earlier work
[11] = target: T1, p32; settings: LyP-1 linearized; no reference given; cited from earlier work
[12] = system: MCF10CA1a cultured tumor cells; experiment: cell death and caspase-3 activation in cultured tumor cells; assay type: cell-based, human; settings: Figure S8
[13] = system: MCF10CA1a tumors; experiment: histology; assay type: in vivo, human tumor cells in BALB/c nude mice; settings: end of 3-week treatment, H&E
Outline: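 Orthotopic MCF10CA1a xenografts in BALB/c nude mice were treated i.v. with peptide-coated NWs every other day for 3 weeks at 7.5mg iron/kg. At the end of treatment, residual tumors were sectioned and stained with hematoxylin and eosin.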

[14] = mouse, in vivo
[15] = system: 4T1 mouse breast cancer tumors; experiment: tumor homing in 4T1 model; assay type: in vivo; settings: 4T1 breast tumor model
Outline: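 4T1 cells were maintained in DMEM with 10% FBS and 1% Glutamine-Pen-Strep at 37°C/5% CO2. 1 × 10^6 cells were implanted subcutaneously in the flanks of 4-week-old BALB/c mice. Peptide-coated NWs were assessed for homing to tumor vasculature and extravascular tumor tissue.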

[16] = system: MMTV-PyMT tumors; experiment: tumor homing in MMTV-PyMT model; assay type: in vivo, mouse; settings: MMTV-PyMT transgenic breast cancer mice
[17] = system: MCF10CA1a tumors; experiment: TUNEL staining of treated tumors; assay type: in vivo, human tumor cells in BALB/c nude mice; settings: treated tumors after three weeks
[18] = system: NRP-1; experiment: peptide binding to NRP-1 before and after uPA treatment; settings: control peptide with active CendR motif, with and without uPA
[19] = target: T2, LinTT1 (also: FAM-labeled); experiment: fluorescence anisotropy
T2 chain: AKRGARSTA

Molecule: AKRGARSTA [LinTT1]
- Kd [1]: 8.7 µM

Molecule: CGKRK
- tumor homing and penetration of free peptide ([2]; CGKRK (no reference at the statement)): does not extravasate and penetrate beyond tumor vessels

Molecule: CGKRK-D[KLAKLAK]2 [CGKRK-D[KLAKLAK]2-NWs, reference compound]
- average blood vessel count [3]: almost similar to LinTT1NW
- tumor homing of CGKRK-D[KLAKLAK]2-NWs (as shown previously) [4]: accumulated in tumor blood vessels, without penetrating into extravascular tumor tissue
- lifespan in glioblastoma ([5]; more aggressive glioblastoma model): a substantial prolongation of the lifespan of the mice
- tumor growth in glioblastoma ([5]; one glioblastoma model): the growth of tumors was essentially completely suppressed
- NW-positive tumor vessels [6]: 20%
- reduction of tumor volume versus PBS [7]: about 50%

Molecule: CGKRKRA-D[KLAKLAK]2 [CGKRKRA-D[KLAKLAK]2-NWs]
- tumor homing and penetration of chimeric peptide-NWs [8]: primarily localized with tumor blood vessels similar to LyP1

Molecule: CGNKRTRGC [LyP-1]
- tumor homing and penetration of LyP-1 [2]: capable of penetrating into tumors and accumulates in the extravascular tumor tissue
- apoptosis in cells that take up the peptide [9]: causes apoptosis in the cells that take up the peptide most avidly, tumor macrophages in particular
- overlap with tumor-associated macrophages/myeloid cells [10]: substantial overlap with tumor-associated macrophages/myeloid cells in tumor tissue
- p32-binding activity [11]: no detectable p32-binding activity

Molecule: CGRKR(NH2)-D[KLAKLAK]2 [CGRKR(NH2)-D[KLAKLAK]2-NWs]
- tumor homing and penetration of chimeric peptide-NWs [8]: primarily localized with tumor blood vessels similar to LyP1

Molecule: LinTT1-D[KLAKLAK]2 [LinTT1-D[KLAKLAK]2-NWs]
- cell death and caspase-3 activation [12]: cell death accompanied by activation of caspase-3
- average blood vessel count [3]: marked reduction of blood vessels
- reduction of blood vessels versus PBS control ([3]; CD31, after treatment): more than 6 fold
- tumor homing and penetration of chimeric peptide-NWs [8]: highly effective in extravasating and penetrating tumor parenchyma; also recorded: superior to other chimeric peptide-NWs; also recorded: partially co-localize with tumor blood vessels (CD31), but most of the NWs are outside the blood vessels in the extravascular tumor tissue
- tumor accumulation relative to CGKRK-D[KLAKLAK]2-NWs ([8]; quantified NW fluorescence): over 7 fold
- necrosis and apoptotic nuclei in residual tumors [13]: extensive necrosis and a thin rim of tumor tissue around the necrotic core that contained many apparently apoptotic nuclei
- toxicity [14]: no significant toxicity
- NW-positive tumor vessels [6]: Approximately 68%
- accumulation in treated tumors ([6]; tumors treated with LinTT1D(KLAKLAK)2-NWs for 3 weeks): no apparent decline in accumulation
- tumor homing, 4T1 [15]: efficiently homed to the vasculature of the 4T1 and MMTV-PyMT tumors, accumulating also in extravascular tumor tissue
- anti-tumor activity ([7]; 3 weeks, 7.5 mg of iron/kg i.v. every other day): essentially no tumor growth; also recorded: more effective than the previous NPs
- reduction of tumor volume versus PBS [7]: about 90%
- mice in which tumor seemed to have disappeared ([7]; one of two experiments, 3 weeks): four out of 6 mice
- tumors regressed ([7]; proportion of tumors, LinTT1D(KLAKLAK)2-NW group): 10/14
- tumor homing, MMTV-PyMT [16]: efficiently homed to the vasculature of the 4T1 and MMTV-PyMT tumors, accumulating also in extravascular tumor tissue
- apoptosis by TUNEL staining [17]: apoptosis in the LinTT1D[KLAKLAK]2-NW tumor rims, where it co-localized with the NWs

Molecule: RPARPAR
- binding to NRP-1 regardless of uPA [18]: bound only to NRP-1 regardless of uPA treatment

B1: p32 (gC1qR/HABP) (protein)
chain: T1 sequence (Q07021 74-282)
- Kd [19]: 8.7 µM
